# Source: ChEMBL document CHEMBL4825712
# Tests used:
# [1] = tested on: Influenza A virus; experiment: Antiviral activity against Influenza A virus A/WSN/33(H1N1) infected in human A549 cells assessed as viral replication measured after 24 hrs by immunofluorescence microscopy; format: functional, organism-based; details: A/WSN/1933(H1N1); for IC50: A549, 24 h; for IC90: A549, time 24 hrs
# Outline: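 A549 cells were infected with A/WSN/33 at MOI 0.01 for 24 h, then fixed in 4% formaldehyde and permeabilized with 0.1% Triton X-100. They were immunostained for NP with an Alexa-488 secondary plus DAPI and imaged on an image cytometer. Percent infection = NP-positive cells divided by total cells.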
# [2] = tested on: A549; experiment: Cytotoxicity against human A549 cells by MTT assay; format: cell-based
# Outline: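 MTT assay run according to the manufacturer's instructions, concurrently with NP immunostaining of infected A549 cultures.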
# [3] = Selectivity index, ratio of CC50 for human A549 cells to IC50 for antiviral activity against Influenza A virus A/WSN/33(H1N1) infected in human A549 cells; format: toxicity, cell-based; details: read-out: Selectivity Index
# Outline: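 Ratio of CC50 to IC50. IC50 came from A549 cells pretreated 2 h with compound, then infected 24 h with WSN-PB2-Nanoluc at MOI 0.02 and read by Nano-Glo luminescence. CC50 was measured by CellTiter-Glo.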
SMILES,IC50 [1] [µM],IC90 [1] [µM],CC10 [2] [µM],selectivity ratio [3],CC50 [2] [µM]
CCN(c1ccc(F)cc1F)S(=O)(=O)c1cc(F)ccc1F,3.4,> 25,> 25,> 7,
C#CCN(c1ccc(Cl)cc1C)S(=O)(=O)c1cc(Cl)ccc1Cl,0.12,3.4,> 5,> 42,> 5
CCN(c1ccc(F)cc1F)S(=O)(=O)c1cc(F)ccc1Cl,0.22,9.8,,> 114,
CCN(c1ccc(C)nn1)S(=O)(=O)c1cc(Cl)ccc1Cl,> 5,,,,
CCN(c1ccc(CC(=O)N2CCN(C)CC2)cc1)S(=O)(=O)c1cc(Cl)ccc1Cl,> 25,> 25,> 25,,> 25
CCN(c1ccc(CCN)cc1)S(=O)(=O)c1cc(Cl)ccc1Cl,> 25,> 25,> 25,,> 25
CCN(c1cnccc1C)S(=O)(=O)c1cc(Cl)ccc1Cl,> 5,,,,
CCN(c1ccc(F)cc1F)S(=O)(=O)c1cccc(Cl)c1,0.49,10.3,10.3,> 51,
CCN(c1ccc(F)cc1)S(=O)(=O)c1cc(Cl)ccc1Cl,0.068,0.94,> 5,> 74,> 5
CCN(c1ccc(C)cc1)S(=O)(=O)c1cc(Cl)ccc1Cl,0.084,1.8,> 25,> 298,> 25
CCN(c1ccncc1F)S(=O)(=O)c1cc(Cl)ccc1Cl,> 5,,,,
Cc1cc(Cl)ccc1N(CC1CC1)S(=O)(=O)c1cc(Cl)ccc1Cl,0.49,2.8,> 5,> 10,> 5
CCN(c1ccccc1)S(=O)(=O)c1cc(Cl)ccc1Cl,0.86,6.9,> 5,> 6,> 5
CCN(c1ccc(F)cc1F)S(=O)(=O)c1cccc(Cl)c1Cl,> 25,> 25,> 25,,
CCN(c1ccc(CC(=O)O)cc1)S(=O)(=O)c1cc(Cl)ccc1Cl,> 25,> 25,> 25,,> 25
Cc1ccccc1NS(=O)(=O)c1cc(Cl)ccc1Cl,> 5,> 5,> 5,,> 5
CCN(c1ccncc1Cl)S(=O)(=O)c1cc(Cl)ccc1Cl,> 5,,,,
Cc1cc(Cl)ccc1N(CCO)S(=O)(=O)c1cc(Cl)ccc1Cl,> 5,> 5,> 5,,> 5
CCN(c1c(C)cc(Cl)cc1Cl)S(=O)(=O)c1cc(Cl)ccc1Cl,0.39,> 5,> 5,> 13,> 5
Cc1ccccc1N(C)S(=O)(=O)c1cc(Cl)ccc1Cl,> 5,> 5,> 5,,> 5
CCN(c1ccc(CCNC(C)=O)cc1)S(=O)(=O)c1cc(Cl)ccc1Cl,> 25,> 25,> 25,,> 25
Cc1cc(Cl)ccc1N(CCF)S(=O)(=O)c1cc(Cl)ccc1Cl,35,> 5,> 5,> 9,> 5
CCN(c1ccccc1Cl)S(=O)(=O)c1cc(Cl)ccc1Cl,0.15,1.5,> 5,> 33,> 5

SMILES,IC50 [1] [µM],IC90 [1] [µM],CC10 [2] [µM],selectivity ratio [3],CC50 [2] [µM]
CCOC(=O)Cc1ccc(N(CC)S(=O)(=O)c2cc(Cl)ccc2Cl)cc1,0.08,5.7,> 5,> 63,> 5
CCN(c1ccc(CCO)cc1)S(=O)(=O)c1cc(Cl)ccc1Cl,> 25,> 25,> 25,,> 25
CCN(c1cnc(C)cn1)S(=O)(=O)c1cc(Cl)ccc1Cl,> 5,,,,
C=CCN(c1ccc(Cl)cc1C)S(=O)(=O)c1cc(Cl)ccc1Cl,0.037,0.43,> 5,> 135,> 5
CCN(c1ccc(Cl)cc1F)S(=O)(=O)c1cc(Cl)ccc1Cl,0.15,1.8,> 5,> 33,> 5
CCN(c1cnc(C)nc1)S(=O)(=O)c1cc(Cl)ccc1Cl,> 5,,,,
CCN(c1ccc(F)cc1F)S(=O)(=O)c1ccccc1Cl,> 25,> 25,> 25,,
C=CCN(c1ccccc1C)S(=O)(=O)c1cc(Cl)ccc1Cl,0.12,0.57,> 5,> 42,> 5
CCN(c1ccc(F)cc1F)S(=O)(=O)c1ccc(Cl)cc1Cl,> 25,> 25,> 25,,
CCN(c1ccc(C)nc1)S(=O)(=O)c1cc(Cl)ccc1Cl,> 5,,,,
CCN(c1ccc(F)cc1F)S(=O)(=O)c1cc(Cl)ccc1F,0.82,18.5,,> 30,
C#CCN(c1ccccc1C)S(=O)(=O)c1cc(Cl)ccc1Cl,0.38,5.1,> 5,> 13,> 5
CCN(c1ccc(F)cc1F)S(=O)(=O)c1c(Cl)cccc1Cl,> 25,> 25,> 25,,
COCCN(c1ccc(Cl)cc1C)S(=O)(=O)c1cc(Cl)ccc1Cl,1.2,6,> 5,> 4,> 5
CCN(c1c(F)cc(Cl)cc1F)S(=O)(=O)c1cc(Cl)ccc1Cl,0.41,> 5,0.025,> 12,> 5
Cc1ccccc1N(C(C)C)S(=O)(=O)c1cc(Cl)ccc1Cl,1.8,> 5,> 5,> 3,> 5
CCN(c1ccc(F)cc1F)S(=O)(=O)c1cc(Cl)cc(Cl)c1,0.75,,25,> 33,
Cc1cc(Cl)ccc1N(C(F)F)S(=O)(=O)c1cc(Cl)ccc1Cl,1.3,> 5,> 5,> 4,> 5
CCN(c1ccc(Cl)cn1)S(=O)(=O)c1cc(Cl)ccc1Cl,> 5,,,,
CCN(c1ccc(F)cc1F)S(=O)(=O)c1ccc(Cl)c(Cl)c1,> 25,> 25,> 25,,
CCN(c1ccccc1C#N)S(=O)(=O)c1cc(Cl)ccc1Cl,0.17,2.1,> 5,> 29,> 5
CCN(c1ccc(F)cc1F)S(=O)(=O)c1ccccc1,> 25,> 25,> 25,,
